Screening results (PubChem BioAssay)
Only some compounds are listed: those with a hit (about 1.6% of all), similar ones and a draw of the others.
Neddylation inh – blocks human cullin neddylation; inhibition, % at 25 µM; TR-FRET cullin neddylation, biochemical; P61081+Q13564; 360,000 tested, 0.58% active; in the data active means inhibition above about 36%
ARFGAP1 inhibitor – rat ARFGAP1 inhibition | Q62848 | Arfgap1-stimulated ARF1 GTP hydrolysis, GDP FP detection | inhibition, % at 16.5 µM | 360,000 tested, 0.26% active;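 active means inhibition above a per-plate limit, mean inhibition of low control wells plus 3 SD, cut at about 25% in these data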;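 further: 0% = DMSO wells with enzyme and 100% = wells lacking Arfgap1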
Target sequence (Q62848 1-136 limits assumed): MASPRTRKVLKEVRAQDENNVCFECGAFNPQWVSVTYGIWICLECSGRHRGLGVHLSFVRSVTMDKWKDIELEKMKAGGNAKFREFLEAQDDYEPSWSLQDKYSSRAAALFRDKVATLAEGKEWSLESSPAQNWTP
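Material: truncated rat Arfgap1 GAP domain; Incubation: compound-enzyme preincubation 20 min, reaction 120 min, detection 60 min, 25 °C; Read-out: percent inhibition of Arfgap1-stimulated GTP hydrolysis; Technique: FP, GDP Alexa 633 tracer displaced from anti-GDP antibody, 620/688 nm; Controls: No-Arfgap1 wells (100%) versus DMSO full-reaction wells (0%); Replication: single well per compound.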
H9c2 protect – protects H9c2 cardiomyocytes from peroxide injury. H2O2 injury protection, ATPLite, 2 h. protection from H2O2 cell death, % at 20 µM. 360,000 tested, 0.63% active;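 active means compounds giving at least 50% protection of heart cells from peroxide-induced death in the single-dose screen, raw or plate-pattern-corrected value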;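 further: 0% = DMSO wells with peroxide and 100% = DMSO wells without peroxide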
ASAP1 GAP inh – inhibitors of human ASAP1 ArfGAP activity; Q9ULH1; 360,000 tested, 0.19% active; ASAP1-stimulated ARF1 GTP hydrolysis, GDP FP detection; AID 624377; inhibition, % at 16.5 µM; in the data active means inhibition above about 25%;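 further: 0% = vehicle with enzyme and substrate and 100% = no enzyme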
* hit, by the source's call; ! = a repeat was not active.

How did COc1ccccc1-c1cc(NC(C)=O)c2ncc(-c3cccc(C(C)=O)c3)n2c1 do in these assays?
Neddylation inh: 13; ARFGAP1 inhibitor: -3; H9c2 protect: 52*; ASAP1 GAP inh: 4

What do the screens show for `Nc1ccn([C@@H]2O[C@H](C(=O)N3CCN(C(=O)N4CCCCC4)CC3)[C@@H](O)[C@H]2O)c(=O)n1`?
ARFGAP1 inhibitor: 4; ASAP1 GAP inh: 1

What do the screens show for `COc1cc(C(CC(=O)N2CCOCC2)c2c(OC)cc(OC)c3ccc(=O)oc23)cc(OC)c1OC` (stereo not drawn)?
Neddylation inh: -1; ARFGAP1 inhibitor: 5; H9c2 protect: -2; ASAP1 GAP inh: -3

Results for COc1ccc(CCNC(=O)C(=O)NCC2CCCN2S(=O)(=O)c2cc(C)ccc2C)cc1 (stereo not drawn) ?
Neddylation inh: 12; ARFGAP1 inhibitor: -1; H9c2 protect: 76*; ASAP1 GAP inh: -7

How did O=C(NCc1ccco1)c1cnn2c(C(F)(F)F)cc(-c3cccs3)nc12 do in these assays?
ARFGAP1 inhibitor: -3; H9c2 protect: 65*; ASAP1 GAP inh: -7

What do the screens show for `CNc1cccnc1C=NNC(N)=S`?
Neddylation inh: 47*; ARFGAP1 inhibitor: 2; H9c2 protect: 29; ASAP1 GAP inh: 4

Results for CCOC(=O)C1=C(C)NC(C)=C(C(=O)OCC)C1/C=C/c1ccccc1OC ?
ARFGAP1 inhibitor: 16; H9c2 protect: -5; ASAP1 GAP inh: 6

What do the screens show for `CC(=O)Oc1ccc2c(=O)c(Oc3ccccc3)c(C)oc2c1OC(C)=O`?
Neddylation inh: 4; ARFGAP1 inhibitor: -6; H9c2 protect: 65*; ASAP1 GAP inh: 0

What do the screens show for `CC(C)OCCCNc1ncnc2c1[nH]c1ccccc12`?
Neddylation inh: 38*; ARFGAP1 inhibitor: -7; H9c2 protect: -18; ASAP1 GAP inh: 10

Results for C[C@@H]1CN([C@H](C)CO)S(=O)(=O)c2ccc(Br)cc2O[C@H]1CN(C)CC1CCOCC1 ?
ARFGAP1 inhibitor: 5; ASAP1 GAP inh: 2

What do the screens show for `Cc1ccc2c(C)nc(Nc3nc(CSc4nc5ccccc5[nH]4)cc(=O)[nH]3)nc2c1`?
Neddylation inh: -3; ARFGAP1 inhibitor: -1; H9c2 protect: 69*; ASAP1 GAP inh: 14

Results for Cc1ccccc1N=Cc1cc2c(cc1[N+](=O)[O-])OCO2 ?
Neddylation inh: 3; ARFGAP1 inhibitor: 2; H9c2 protect: 62*; ASAP1 GAP inh: 10

How did O=c1[nH]nc(-c2ccc(NCCCO)c([N+](=O)[O-])c2)c2ccccc12 do in these assays?
Neddylation inh: -76; ARFGAP1 inhibitor: -9; H9c2 protect: 58*; ASAP1 GAP inh: 0

Results for C[C@@H]1CCCCO[C@@H](CN(C)C(=O)NC2CCCCC2)[C@@H](C)CN([C@H](C)CO)C(=O)c2cc(N(C)C)ccc2O1 ?
ARFGAP1 inhibitor: 11; ASAP1 GAP inh: 13

How did CCc1ccc(S(=O)(=O)NCc2ccc(C(=O)NCCN(Cc3ccccc3)C(C)C)cc2)cc1 do in these assays?
Neddylation inh: 1; ARFGAP1 inhibitor: -1; H9c2 protect: -28; ASAP1 GAP inh: -1

How did CC(=O)Nc1ccc2c(c1)[nH]c(=O)c1ccccc12 do in these assays?
ARFGAP1 inhibitor: -7; H9c2 protect: 75*; ASAP1 GAP inh: -2

Results for NS(=O)(=O)c1ccc(CCNC(=O)c2ccc3nc4ccc(Cl)cc4c(=O)n3c2)cc1 ?
Neddylation inh: 47*; ARFGAP1 inhibitor: 7; H9c2 protect: 11; ASAP1 GAP inh: -2

How did O=C(COC(=O)c1ccc(F)cc1F)Nc1ccc(S(=O)(=O)N2CCOCC2)cc1 do in these assays?
Neddylation inh: 0; ARFGAP1 inhibitor: 4; H9c2 protect: -2; ASAP1 GAP inh: 2

What do the screens show for `CCCCS(=O)(=O)N1CCCc2nc(-c3ccccc3)ccc21`?
ARFGAP1 inhibitor: -12; ASAP1 GAP inh: -5

Results for NC(=O)c1ncn([C@@H]2O[C@H](C(=O)N[C@H](Cc3c[nH]c4ccccc34)C(=O)N3CCN(C(=O)N4CCOCC4)CC3)[C@@H](O)[C@H]2O)n1 ?
ARFGAP1 inhibitor: -3; ASAP1 GAP inh: 5

What do the screens show for `CCCCN(CC)Cc1c(O)ccc2c(-c3ccccc3)cc(=O)oc12`?
Neddylation inh: 43*; ARFGAP1 inhibitor: -7; H9c2 protect: -14; ASAP1 GAP inh: -2

What do the screens show for `CCOc1ccc(CCN2C(=S)N([C@@H](Cc3ccccc3)CN3CCCC3CN3C(=S)NC[C@@H]3Cc3ccccc3)C[C@@H]2Cc2ccc(O)cc2)cc1` (stereo partly drawn)?
Neddylation inh: -23; ARFGAP1 inhibitor: -3; ASAP1 GAP inh: 20

What do the screens show for `O=C(N/N=C/c1cc(Br)ccc1O)C(c1ccncc1)N1CCOCC1` (stereo not drawn)?
Neddylation inh: 47*; ARFGAP1 inhibitor: 13; H9c2 protect: 42; ASAP1 GAP inh: -2

How did COC(=O)C1=C(C)NC(C)=C(C(=O)OC)C1C(=O)OCC(=O)N1c2ccccc2CC1C (stereo not drawn) do in these assays?
Neddylation inh: 46*!; ARFGAP1 inhibitor: 0; H9c2 protect: 2; ASAP1 GAP inh: 2
